According to ChEMBL document CHEMBL4364285 (J Med Chem, 2019):
Active and inactive are the calls of the source. The calls are words filed in the database; no cut-off is given here.

Key:
Cereblon isoform 4 = target: T1, Cereblon isoform 4 (Magnetospirillum gryphiswaldense, UniProt A4TVL0); experiment: Inhibition of MANT-uracil binding to wild-type Magnetospirillum gryphiswaldense CRBN isoform 4 by FRET assay
T1 sequence (A4TVL0 whole entry): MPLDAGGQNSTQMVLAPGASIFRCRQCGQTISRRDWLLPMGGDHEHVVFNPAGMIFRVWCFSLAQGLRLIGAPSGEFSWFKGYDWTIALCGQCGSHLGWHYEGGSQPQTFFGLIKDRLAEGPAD
In short: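 Wild-type MsCI4 FRET binding assay, following an earlier protocol. Compounds were dissolved in DMSO, or in water or bicarbonate buffer where soluble. Ki values were derived from the binding curves.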

[1] = target: Protein cereblon/Zinc finger protein Aiolos (Homo sapiens) (UniProt Q96SW2+Q9UKT9); experiment: Inhibition of CRBN-mediated IKFZ3 degradation in human OPM2 cells measured after 24 hrs by Western blot analysis; format: cell-based
THP-1 = experiment: Inhibition of TPA-induced TNFalpha production in human THP1 cells at 3 uM by ELISA relative to control; format: functional
[2] = Solubility of the compound in bicarbonate buffer; format: physicochemical
[3] = Solubility of the compound in water; format: physicochemical; conditions: buffer
[4] = Terminal elimination half life in healthy human at 50 to 400 mg, po at pH 7.4; format: ADME, organism-based; conditions: in vivo, read-out: beta t1/2

Chain of Protein cereblon/Zinc finger protein Aiolos (Homo sapiens) (Q96SW2 whole entry, looked up): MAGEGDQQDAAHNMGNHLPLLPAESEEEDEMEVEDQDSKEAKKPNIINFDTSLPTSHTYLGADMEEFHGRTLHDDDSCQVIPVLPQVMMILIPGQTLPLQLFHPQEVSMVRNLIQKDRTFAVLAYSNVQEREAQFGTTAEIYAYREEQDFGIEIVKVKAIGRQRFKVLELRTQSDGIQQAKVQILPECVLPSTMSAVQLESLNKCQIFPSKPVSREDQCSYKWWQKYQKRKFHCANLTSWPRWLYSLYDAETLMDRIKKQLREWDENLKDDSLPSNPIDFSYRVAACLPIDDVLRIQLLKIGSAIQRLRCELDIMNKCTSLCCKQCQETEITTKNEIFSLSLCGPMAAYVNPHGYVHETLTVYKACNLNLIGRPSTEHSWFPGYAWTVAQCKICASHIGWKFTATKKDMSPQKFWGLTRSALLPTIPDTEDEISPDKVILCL
Chain of Protein cereblon/Zinc finger protein Aiolos (Homo sapiens) (Q9UKT9 whole entry, looked up): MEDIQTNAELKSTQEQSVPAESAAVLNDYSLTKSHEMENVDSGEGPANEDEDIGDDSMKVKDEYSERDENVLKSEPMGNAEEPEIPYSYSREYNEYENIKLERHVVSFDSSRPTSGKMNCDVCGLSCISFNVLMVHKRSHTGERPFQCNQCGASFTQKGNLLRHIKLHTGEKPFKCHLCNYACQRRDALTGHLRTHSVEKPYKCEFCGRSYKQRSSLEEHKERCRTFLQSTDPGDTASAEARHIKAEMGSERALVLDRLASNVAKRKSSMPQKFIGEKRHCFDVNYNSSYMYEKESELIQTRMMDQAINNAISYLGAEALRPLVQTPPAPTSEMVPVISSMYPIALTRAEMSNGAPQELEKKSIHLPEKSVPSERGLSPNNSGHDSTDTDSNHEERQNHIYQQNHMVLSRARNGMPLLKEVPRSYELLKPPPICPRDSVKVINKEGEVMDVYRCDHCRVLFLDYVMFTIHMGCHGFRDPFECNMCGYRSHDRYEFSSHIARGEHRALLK

| SMILES | Ki (Cereblon isoform 4) [µM] | inhibition [1] | also measured |
| --- | --- | --- | --- |
| O=C1CC(NC(=O)c2sc3ccccc3c2Cl)C(=O)N1 (stereo unspecified) | > 40 | inactive |  |
| O=C1CCC(NC(=O)c2ccccc2C(=O)O)C(=O)N1 (stereo unspecified) |  |  | inhibition at 3 µM (THP-1): 80% |
| O=C(O)CCC(=O)NCc1ccc(COC(=O)NC2CCC(=O)NC2=O)cc1 (stereo unspecified) | 36 | inactive | solubility [2]: > 200 mM |
| O=C1CCC(N2C(=O)c3ccc([N+](=O)[O-])cc3C2=O)C(=O)N1 (stereo unspecified) | 9 | inactive |  |
| O=C1CCC(N2C(=O)c3cccc([N+](=O)[O-])c3C2=O)C(=O)N1 (stereo unspecified) | > 40 | inactive |  |
| O=C1CC(N2C(=O)c3ccc([N+](=O)[O-])cc3C2=O)C(=O)N1 (stereo unspecified) | 11 | inactive |  |
| Nc1cccc2c1C(=O)N(C1CC(=O)NC1=O)C2=O (stereo unspecified) | > 40 |  |  |
| Nc1cccc2c1C(=O)N(C1CCC(=O)NC1=O)C2=O (stereo unspecified) [POMALIDOMIDE] | 0.8 |  |  |
| O=C1CCC(NC(=O)OC[C@@H]2CCCN2)C(=O)N1 (stereo partly specified) | 45 | inactive |  |
| Nc1cccc2c1CN(C1CCC(=O)NC1=O)C2=O (stereo unspecified) [LENALIDOMIDE] | 3.1 |  |  |
| CC(C)=CC(=O)NC1CC(=O)NC1=O (stereo unspecified) | > 40 | inactive |  |
| O=C1CC(NC(=O)Cc2ccccc2)C(=O)N1 (stereo unspecified) | > 40 | inactive |  |
| NC[C@H]1CC[C@@H](COC(=O)NC2CCC(=O)NC2=O)CC1.O=C(O)C(F)(F)F (stereo partly specified) |  | inactive | solubility [3]: Soluble |
| NC[C@H]1CC[C@@H](COC(=O)NC2CC(=O)NC2=O)CC1.O=C(O)C(F)(F)F (stereo partly specified) |  | inactive | solubility [3]: Soluble |
| O=C1CC(NC(=O)OC[C@@H]2CCCN2)C(=O)N1 (stereo partly specified) |  | inactive |  |
| O=C1CCC(N2C(=O)c3ccccc3C2=O)C(=O)N1 (stereo unspecified) [THALIDOMIDE] |  |  | half-life [4]: 5.5 to 7.3 h |
| O=C(/C=C/c1ccccc1)NC1CC(=O)NC1=O (stereo unspecified) | 20 |  |  |
| O=C(O)CCC(=O)NCc1ccc(COC(=O)NC2CC(=O)NC2=O)cc1 (stereo unspecified) | 12 | inactive | solubility [2]: > 200 mM |
| O=C1CC(N2C(=O)c3cccc([N+](=O)[O-])c3C2=O)C(=O)N1 (stereo unspecified) | > 40 | inactive |  |
| NCc1ccc(COC(=O)NC2CC(=O)NC2=O)cc1.O=C(O)C(F)(F)F (stereo unspecified) | 12 | inactive | solubility [3]: Soluble |
| O=C1CC(NC(=O)c2sc3cccc(Cl)c3c2Cl)C(=O)N1 (stereo unspecified) | 20 | inactive |  |
| O=C1CC(NC(=O)OCc2ccccc2)C(=O)N1 (stereo unspecified) | 4 |  |  |
| O=C1CC(NC(=O)c2cc([N+](=O)[O-])cc([N+](=O)[O-])c2)C(=O)N1 (stereo unspecified) | > 99 | inactive |  |
